Test results reported in ChEMBL document CHEMBL1154421, “In vitro suppression of K65R reverse transcriptase-mediated tenofovir- and adefovir-5'-diphosphate resistance conferred by the boranophosphonate derivatives” (Antimicrob Agents Chemother, 2007).

Key:
[1] = molecular target: Human immunodeficiency virus type 1 reverse transcriptase (Human immunodeficiency virus 1) (UniProt Q72547); assay: Inhibition of HIV1 wild type reverse transcriptase p66/p51 DNA polymerase activity assessed as formation of terminated DNA products; design: concentration or dose not given beside the values; conditions: concentration not given here
[2] = molecular target: T1, Human immunodeficiency virus type 1 reverse transcriptase (Human immunodeficiency virus 1, UniProt Q72547); assay: Binding affinity to HIV1 wild type reverse transcriptase p66/p51 expressed in Escherichia coli assessed as incorporation of drug to DNA by gel electrophoresis
How it was run: (§1)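 Pre-steady-state single-nucleotide incorporation, rapid quench over 10 ms to 30 s. Primer is a 5'-32P-labelled 21-mer annealed to a 31-mer DNA template. Products resolved on 14% acrylamide/8 M urea gels and phosphorimaged. kpol and Kd fitted to a hyperbola.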

[3] = molecular target: Human immunodeficiency virus type 1 reverse transcriptase (Human immunodeficiency virus 1) (UniProt Q72547); assay: Binding affinity to wild type reverse transcriptase assessed as ratio of catalytic rate constant to Kd for incorporation of drug to DNA by gel electrophoresis; how it was run: as §1
[4] = molecular target: T2, Human immunodeficiency virus type 1 reverse transcriptase (Human immunodeficiency virus 1, UniProt Q72547, K65R); assay: Binding affinity to HIV1 recombinant reverse transcriptase p66/p51 K65R mutant expressed in Escherichia coli assessed as incorporation of drug to DNA by gel electrophoresis; how it was run: as §1
[5] = test system: Human immunodeficiency virus type 1 reverse transcriptase (Human immunodeficiency virus 1), Q72547 [K65R]; assay: Binding affinity to HIV1 recombinant reverse transcriptase p66/p51 K65R mutant expressed in Escherichia coli assessed as ratio of catalytic rate constant to Kd for incorporation of drug to DNA by gel electrophoresis; how it was run: as §1
[6] = test system: Human immunodeficiency virus 1; assay: Ratio of IC50 for HIV1 reverse transcriptase p66/p51 K65R mutant to IC50 for HIV1 wild type reverse transcriptase
How it was run: (§2)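 Recombinant p66/p51 RT, coexpressed with HIV-1 protease in E. coli, affinity-purified and active-site titrated. Reactions used 10 nM RT, 250 µg/ml activated calf thymus DNA and 5 µM each dNTP with [3H]dATP (100 µCi/mmol), run for 15 min across increasing inhibitor. Samples spotted in duplicate on DE81 discs, washed in 0.3 M ammonium formate pH 8.0 and ethanol, then scintillation counted. IC50 averaged from at least three independent experiments.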

[7] = test system: Human immunodeficiency virus type 1 reverse transcriptase (Human immunodeficiency virus 1), Q72547 [K65R]; assay: Binding affinity to HIV1 recombinant reverse transcriptase p66/p51 K65R mutant assessed as ratio of catalytic rate constant to Kd for dATP to drug by gel electrophoresis; how it was run: as §1
[8] = molecular target: Human immunodeficiency virus type 1 reverse transcriptase (Human immunodeficiency virus 1) (UniProt Q72547); assay: Binding affinity to HIV1 wild type reverse transcriptase p66/p51 assessed as ratio of catalytic rate constant to Kd for dATP to drug by gel electrophoresis; how it was run: as §1
[9] = molecular target: T2, Human immunodeficiency virus type 1 reverse transcriptase; assay: Inhibition of HIV1 reverse transcriptase p66/p51 K65R mutant expressed in Escherichia coli using calf thymus DNA substrate; how it was run: as §2
[10] = test system: Human immunodeficiency virus 1; assay: Inhibition of HIV1 […] reverse transcriptase p66/p51 R72A mutant DNA polymerase activity assessed as formation of terminated DNA products; conditions: concentration not given here
How it was run: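 Polymerization rate gel assay with WT or R72A RT (50 nM) and 25 nM 5'-labelled oligo(dA)21 annealed to poly(rU)31, in RT buffer at 37°C. Extension followed over the first seconds with dATP or analogues. Products separated by denaturing gel electrophoresis and autoradiographed.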

[11] = molecular target: T1, Human immunodeficiency virus type 1 reverse transcriptase; assay: Inhibition of HIV1 wild type reverse transcriptase p66/p51 expressed in Escherichia coli using calf thymus DNA substrate; how it was run: as §2

## Nc1ncnc2c1ncn2[C@H]1C[C@H](O)[C@@H](COP(=O)(O)OP(=O)(O)OP(=O)(O)O)O1
[1]
  inhibition: 75%
[2]
  Kd: 7.5 µM
[3]
  Ratio: 6.7
[4]
  Kd: 6.9 µM
[5]
  Ratio: 1.7

## BP(=O)(COCCn1cnc2c(N)ncnc21)OP(=O)(O)OP(=O)(O)O (centres undefined)
[1]
  inhibition: 69%
[2]
  Kd: 6.5 µM
[6]
  Ratio IC50: 0.7
[3]
  Ratio: 0.3
[7]
  Ratio: 8.8
[4]
  Kd: 7.1 µM
[8]
  Ratio: 21.7
[9]
  IC50: 12 µM
[10]
  inhibition: 53%
[5]
  Ratio: 0.2
[11]
  IC50: 17 µM

## Nc1ncnc2c1ncn2CCOCP(=O)(O)OP(=O)(O)OP(=O)(O)O [ADEFOVIR DIPHOSPHATE]
[1]
  inhibition: 72%
[2]
  Kd: 7.9 µM
[6]
  Ratio IC50: 6
[3]
  Ratio: 0.9
[7]
  Ratio: 17.9
[4]
  Kd: 7.7 µM
[8]
  Ratio: 7.7
[9]
  IC50: 52 µM
[10]
  inhibition: 1.6%
[5]
  Ratio: 0.1
[11]
  IC50: 8.3 µM

## C[C@H](Cn1cnc2c(N)ncnc21)OCP(=O)(O)OP(=O)(O)OP(=O)(O)O
[1]
  inhibition: 74%
[2]
  Kd: 23 µM
[6]
  Ratio IC50: 8
[3]
  Ratio: 0.3
[7]
  Ratio: 97.8
[4]
  Kd: 18 µM
[8]
  Ratio: 21.9
[9]
  IC50: 170 µM
[10]
  inhibition: 0.2%
[5]
  Ratio: 0.02
[11]
  IC50: 22 µM

## BP(=O)(CO[C@H](C)Cn1cnc2c(N)ncnc21)OP(=O)(O)OP(=O)(O)O (some centres undefined)
[1]
  inhibition: 74%
[2]
  Kd: 33 µM
[6]
  Ratio IC50: 1.2
[3]
  Ratio: 0.7
[7]
  Ratio: 10
[4]
  Kd: 35 µM
[8]
  Ratio: 9.6
[9]
  IC50: 18 µM
[10]
  inhibition: 45%
[5]
  Ratio: 0.17
[11]
  IC50: 14.5 µM
